The record followed here is PubChem BioAssay AID623899 (Broad Institute, 2012).

Several values for one entry are separate records, joined by “and”; a condition that tells them apart may be missing. Identical values can stand only once. Activity calls are given as the source filed them.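 Rule for the calls: active = falling signal with AC50 at or below twice the highest valid dose tested for that sample; inconclusive = flat curve at 30 to 70% inhibition, or unreliable fit; inactive = the rest.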

The AC50 is the concentration at which the activity in the assay is half-maximal.

Experiment [1] in a line: single-agent C. albicans CaCi-2 growth inhibition, dose response, CaCi-2 strain, dry powder, plate reader, set 2 (AID 623899). Particulars: C. albicans CaCi-2 growth, Alamar Blue fluorescence, 48 h; at 26 µM (top of the series). Put shortly:
(§1)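 System: fluconazole-resistant C. albicans strain CaCi-2 / Input: inoculum OD600 0.00015 / Dosing: dose-response series of pinned test compound / Timing: compound exposure 48 h, 37 °C, humidified, static, then dye 2 h / Measured by: Alamar Blue fluorescence, read 2 h after dye addition / Controls: amphotericin 10 µM as positive control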
(Alamar Blue is a resazurin reagent that responds to reducing activity.)

Experiment [2] deals with C. albicans CaCi-2 growth, Alamar Blue fluorescence, 48 h. Described as above. In outline: as §1

In the case of `CCOC(=O)N1C(=S)N(c2ccc(C)cc2)C(=O)C12CCCCC2`, in experiment [1], the activity change, negative = inhibition was 6.88% (inactive).

Regarding `CCOC(=O)N1C(=O)C2(CCCCC2)N(c2ccc(C(C)C)cc2)C1=S`, the activity change, negative = inhibition in experiment [1] was -19.6% (inactive). For the molecule `CCOC(=O)N1C(=O)C2(CCCCC2)N(c2ccc(F)cc2)C1=S`, the AC50 in experiment [2] was < 100 nM.

Take `CCOC(=O)N1C(=O)C2(CCCCC2)N(c2ccc(CC)cc2)C1=S`: in experiment [2], the concentration at half-maximal activity (AC50) was 1900 nM.

For `CCCC(=O)N1C(=O)C2(CCCCC2)N(c2ccc(C)cc2)C1=S`, in experiment [1], the activity change, negative = inhibition was 15.2% (inactive). Take `CCOC(=O)N1C(=O)C2(CCCCC2)N(c2ccccc2)C1=S`: in experiment [2], the AC50 is 148 nM. Consider `CCOC(=O)N1C(=O)C2(CCOCC2)N(c2ccc(C)cc2)C1=S`, for which, in experiment [2], the AC50 is 20600 nM.

Turning to `CCOC(=O)N1C(=S)NC(=O)C12CCCCC2`, in experiment [1], the activity change, negative = inhibition is 6.84% (inactive).

Regarding `CCOC(=O)N1C(=O)C(C)(C)N(c2ccc(C)cc2)C1=S`, the activity change, negative = inhibition in experiment [1] was 17.8% (inactive). In the case of `CCCc1ccc(N2C(=S)N(C(=O)OCC)C(=O)C23CCCCC3)cc1`, the AC50 in experiment [2] is 6910 nM. `COC(=O)N1C(=O)C2(CCCCC2)N(c2ccc(C)cc2)C1=S`: in experiment [2], the AC50 is 1890 nM. Still for that read-out and setting: to `CC1/C=C/C=C\C=C\C=C\C=C\C=C\C=C\C(O[C@H]2OC(C)C(O)C(N)C2O)CC2OC(O)(CC(O)CC(O)C(O)CCC(O)CC(O)CC(=O)OC(C)C(C)C1O)CC(O)C2C(=O)O` (stereo partly specified) belongs < 10 nM. `CCCCN1C(=O)N(c2ccc(C)cc2)C2(CCCCC2)C1=O`: the activity change, negative = inhibition in experiment [1] was 9.77% (inactive). On to `CCOC(=O)N1C(=O)C2(CCCCC2)N(Cc2ccccc2)C1=S`, for which the AC50 in experiment [2] is 3760 nM. Consider `CCCCN1C(=O)C2(CCCCC2)N(c2ccc(C)cc2)C1=S`, for which the AC50 in experiment [2] was > 52000 nM (inactive). Still for that read-out and setting: to `CCOC(=O)N1C(=O)C2(CCCCC2)N(c2ccccc2C)C1=S` belongs 1200 nM. Take `Cc1ccc(N2C(=O)NC(=O)C23CCCCC3)cc1`: the activity change, negative = inhibition in experiment [1] is 14.7% (inactive). For the molecule `O=C1NC(=S)N(c2ccccc2)C12CCCCC2`, the AC50 in experiment [2] is > 52000 nM (inactive).

Consider `CCOC(=O)N1C(=O)C2(CCCCC2)N(C(C)C)C1=S`, for which the activity change, negative = inhibition in experiment [1] is -20% (inactive). Consider `Cc1ccc(N2C(=O)C(=O)NC2=S)cc1`, for which the activity change, negative = inhibition in experiment [1] is 9.23% (inactive). On to `O=C1NC(=S)NC12CCCCC2`, for which the activity change, negative = inhibition in experiment [1] is 4.86% (inactive). Still for that read-out and setting: then `O=C1NC(=S)N(Cc2ccccc2)C12CCCCC2`, with 0.564% (inactive). As for `CCCOC(=O)N1C(=O)C2(CCCCC2)N(c2ccc(C)cc2)C1=S`, the AC50 in experiment [2] was 5900 nM. Regarding `CCOC(=O)N1C(=O)C2(CCCCC2)N(c2ccc(C(F)(F)F)cc2)C1=S`, the AC50 in experiment [2] was 841 nM. As for `CC(C)N1C(=S)NC(=O)C12CCCCC2`, the activity change, negative = inhibition in experiment [1] is -4.41% (inactive). Consider `CCOC(=O)N1C(=O)C2(CCCCC2)N(c2ccc(Cl)cc2)C1=S`, for which the AC50 in experiment [2] is < 100 nM. As for `Cc1ccc(N2C(=S)N(C(=O)Oc3ccccc3)C(=O)C23CCCCC3)cc1`, the activity change, negative = inhibition in experiment [1] was 9.01% (inactive).

For the molecule `Cc1ccc(N2C(=S)N(C(=O)OC(C)C)C(=O)C23CCCCC3)cc1`, in experiment [2], the AC50 is 8740 nM. Take `CCOC(=O)N1C(=O)N(c2ccc(C)cc2)C2(CCCCC2)C1=O`: the activity change, negative = inhibition in experiment [1] is -28.5% (inactive). On to `CCOC(=O)N1C(=O)C2(CCCCC2)N(c2ccc(C#N)cc2)C1=S`, for which the AC50 in experiment [2] was < 100 nM.

For the molecule `CCOC(=O)N1C(=O)C2(CCCCC2)N(c2ccc(OC)cc2)C1=S`, the AC50 in experiment [2] is 1780 nM. For the molecule `O=C1NC(=S)N(c2ccc(F)cc2)C12CCCCC2`, in experiment [1], the activity change, negative = inhibition was -13.4% (inactive). For `CCCCN1C(=O)N(c2ccc(C)cc2)C2(CCCCC2)C1=S`, the AC50 in experiment [2] was > 52000 nM (inactive).

On to `CCOC(=O)N1C(=O)C2(CCCCC2)N(c2cccc(C)c2)C1=S`, for which the AC50 in experiment [2] was 189 nM. Regarding `CCOC(=O)N1C(=O)C2(CCC2)N(c2ccc(C)cc2)C1=S`, the activity change, negative = inhibition in experiment [1] is 18% (inactive). `Cc1ccc(N2C(=S)NC(=O)C23CCC3)cc1`: in experiment [1], the activity change, negative = inhibition is -14.6% (inactive). For the molecule `Cc1ccc(N2C(=S)N(C(=O)OCc3ccccc3)C(=O)C23CCCCC3)cc1`, the activity change, negative = inhibition in experiment [1] was 1.35% (inactive). Same read-out and setting: then `CCOC(=O)N1C(=O)C2(CCCCC2)NC1=S`, with 0.477% (inactive); and `Cc1ccc(N2C(=S)NC(=O)C2(C)C)cc1`, with 2.43% (inactive). On to `Cc1ccc(N2C(=S)NC(=O)C23CCOCC3)cc1`, for which the activity change, negative = inhibition in experiment [1] is -17.4% (inactive). As for `Cc1ccc(N2C(=S)NC(=O)C23CCCC3)cc1`, the activity change, negative = inhibition in experiment [1] is 7.79% (inactive).

On to `Cc1ccc(N2CC(=O)NC2=O)cc1`, for which the activity change, negative = inhibition in experiment [1] is -7.46% (inactive). Still for that read-out and setting: then `Cc1ccc(N2C(=S)N(S(C)(=O)=O)C(=O)C23CCCCC3)cc1`, with 8.47% (inactive). For the molecule `Cc1ccc(N2C(=O)N(C)C(=O)C23CCCCC3)cc1`, in experiment [1], the activity change, negative = inhibition is 8.26% (inactive).

Take `CCOC(=O)N1C(=O)C2(CCCCC2)N(c2ccc(C)cc2)C1=S`: the AC50 in experiment [2] is 359 nM and 303 nM. Regarding `Cc1ccc(N2C(=S)N(C)C(=O)C23CCCCC3)cc1`, in experiment [1], the activity change, negative = inhibition is -8.14% (inactive) and -15.3% (inactive).

As to `CCOC(=O)N1C(=O)C2(CCCC2)N(c2ccc(C)cc2)C1=S`, the AC50 in experiment [2] is 9790 nM.

Regarding `Cc1ccc(N2CC(=O)NC2=S)cc1`, the activity change, negative = inhibition in experiment [1] is -6.22% (inactive). Take `Cc1ccc(N2C(=O)C3(CCCCC3)NC2=S)cc1`: the activity change, negative = inhibition in experiment [1] was 9.21% (inactive). The same measure, in the same setting: to `CCOC(=O)N1C(=S)N(c2ccc(C)cc2)C2(CCCCC2)C1=NCc1ccccc1` belongs 3.84% (inactive). With `Cc1ccc(N2C(=S)NC(=O)C23CCCCC3)cc1`, the AC50 in experiment [2] was > 52000 nM (inactive).
